This test relates to NF-κB. Put plainly: NF-κB activation using THP1-Blue NF-κB cells. Type of test: cell-based, human. The note with it: for activation at 5 µM: Homo sapiens, 20 h, read-out: NF-κB SEAP Compound alone % Activation; for NF-κB activity (in words, SAR text to Table 1): compound alone, 5 μM, 20h. An outline of the steps:
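THP1-Blue NF-κB cells carry a stably integrated NF-κB-inducible SEAP. They were plated at 10^5 cells/well in RPMI with 10% FBS, penicillin, streptomycin and Normocin, then treated for 20 h with 5 μM test compound (0.5% DMSO final), alone or with LPS at 10 ng/mL. Supernatant SEAP was read colorimetrically at 630 nm. Signals were two-point normalized: baseline (vehicle or LPS) 100%, reference hit 200%.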

Consider `Cc1ccccc1-c1csc(NC(=O)c2ccc(S(=O)(=O)N3CCCCC3)cc2)n1` [Compound 12b, 4-(piperidin-1-ylsulfonyl)-N-(4-(o-tolyl)thiazol-2-yl)benzamide], for which the activation at 5 µM stood at 100% and the “NF-κB activity (in words, SAR text to Table 1)” value (“NF-κB activity” below) is “inactive”. Turning to `Cc1cccc(-c2csc(NC(=O)c3ccc(S(=O)(=O)N4CCCCC4)cc3)n2)c1` [Compound 12c, 4-(piperidin-1-ylsulfonyl)-N-(4-(m-tolyl)thiazol-2-yl)benzamide], the activation at 5 µM turned out to be 100% and the “NF-κB activity” value was “inactive”. Regarding `Cc1ccc(Br)cc1-c1csc(NC(=O)c2ccc(S(=O)(=O)N3CCCCC3)cc2)n1` [Compound 12e, N-(4-(5-bromo-2-methylphenyl)thiazol-2-yl)-4-(piperidin-1-ylsulfonyl)benzamide], the “NF-κB activity” value is “active”.

With `Cc1ccc(C)c(Cc2csc(NC(=O)c3ccc(S(=O)(=O)N4CCCCC4)cc3)n2)c1` [Compound 12f, N-(4-(2,5-dimethylbenzyl)thiazol-2-yl)-4-(piperidin-1-ylsulfonyl)benzamide], the “NF-κB activity” value was “inactive”.

Take `Cc1csc(NC(=O)c2ccc(S(=O)(=O)N3CCCCC3)cc2)n1` [Compound 12g, N-(4-methylthiazol-2-yl)-4-(piperidin-1-ylsulfonyl)benzamide]: the activation at 5 µM came out at 100% and the “NF-κB activity” value was “None of these molecules had any NF-κB activity”. As to `CCc1csc(NC(=O)c2ccc(S(=O)(=O)N3CCCCC3)cc2)n1` [Compound 12h, N-(4-ethylthiazol-2-yl)-4-(piperidin-1-ylsulfonyl)benzamide], the activation at 5 µM was determined as 100% and the “NF-κB activity” value is given as “None of these molecules had any NF-κB activity”. On to `CCCc1csc(NC(=O)c2ccc(S(=O)(=O)N3CCCCC3)cc2)n1` [Compound 12i, 4-(piperidin-1-ylsulfonyl)-N-(4-propylthiazol-2-yl)benzamide], for which the activation at 5 µM amounted to 100% and the “NF-κB activity” value is “None of these molecules had any NF-κB activity”. Take `CC(C)(C)Cc1csc(NC(=O)c2ccc(S(=O)(=O)N3CCCCC3)cc2)n1` [Compound 12j, N-(4-neopentylthiazol-2-yl)-4-(piperidin-1-ylsulfonyl)benzamide]: the “NF-κB activity” value was “None of these molecules had any NF-κB activity”.

Take `CC(C)(C)c1csc(NC(=O)c2ccc(S(=O)(=O)N3CCCCC3)cc2)n1` [Compound 12k, N-(4-(tert-butyl)thiazol-2-yl)-4-(piperidin-1-ylsulfonyl)benzamide]: the “NF-κB activity” value is on record as “None of these molecules had any NF-κB activity”. Regarding `Cc1cccc(-c2csc(NC(=O)c3ccc(S(=O)(=O)N4CCCCC4)cc3)n2)c1C` [Compound 12l, N-(4-(2,3-dimethylphenyl)thiazol-2-yl)-4-(piperidin-1-ylsulfonyl)benzamide], the “NF-κB activity” value is “retained activity”. On to `Cc1cc(C)cc(-c2csc(NC(=O)c3ccc(S(=O)(=O)N4CCCCC4)cc3)n2)c1` [Compound 12o, N-(4-(3,5-dimethylphenyl)thiazol-2-yl)-4-(piperidin-1-ylsulfonyl)benzamide], for which the “NF-κB activity” value was “inactive”.

As to `Cc1cccc(C)c1-c1csc(NC(=O)c2ccc(S(=O)(=O)N3CCCCC3)cc2)n1` [Compound 12p, N-(4-(2,6-dimethylphenyl)thiazol-2-yl)-4-(piperidin-1-ylsulfonyl)benzamide], the “NF-κB activity” value was “retained activity”. On the same count and under the same terms, as for `O=C(Nc1nc(-c2cccc3ccccc23)cs1)c1ccc(S(=O)(=O)N2CCCCC2)cc1` [Compound 12q, N-(4-(naphthalen-1-yl)thiazol-2-yl)-4-(piperidin-1-ylsulfonyl)benzamide], the entry is “equally potent”.

Regarding `Cc1ccc2c(c1)-c1nc(NC(=O)c3ccc(S(=O)(=O)N4CCCCC4)cc3)sc1C2` [Compound 12r, N-(5-methyl-8H-indeno[1,2-d]thiazol-2-yl)-4-(piperidin-1-ylsulfonyl)benzamide], the “NF-κB activity” value is listed as “weakly active”. In the case of `Cc1ccc2c(c1)-c1nc(NC(=O)c3ccc(S(=O)(=O)N4CCCCC4)cc3)sc1CC2` [Compound 12s, N-(8-methyl-4,5-dihydronaphtho[1,2-d]thiazol-2-yl)-4-(piperidin-1-ylsulfonyl)benzamide], the “NF-κB activity” value is “weakly active”.

`C#Cc1ccc(C)c(-c2csc(NC(=O)c3ccc(S(=O)(=O)N4CCCCC4)cc3)n2)c1` [Compound 12t, N-(4-(5-ethynyl-2-methylphenyl)thiazol-2-yl)-4-(piperidin-1-ylsulfonyl)benzamide]: the “NF-κB activity” value was “inactive”. As to `CCc1ccc(C)c(-c2csc(NC(=O)c3ccc(S(=O)(=O)N4CCCCC4)cc3)n2)c1` [Compound 12u, N-(4-(5-ethyl-2-methylphenyl)thiazol-2-yl)-4-(piperidin-1-ylsulfonyl)benzamide], the “NF-κB activity” value is “regained the NF-κB activity”. Consider `Cc1ccc(C)c(-c2c[nH]c(NC(=O)c3ccc(S(=O)(=O)N4CCCCC4)cc3)n2)c1` [Compound 18a, N-(4-(2,5-dimethylphenyl)-1H-imidazol-2-yl)-4-(piperidin-1-ylsulfonyl)benzamide], for which the “NF-κB activity” value is listed as “none of these molecules that replaced the thiazole functionality was active”. For the compound `Cc1ccc(C)c(-c2cccc(NC(=O)c3ccc(S(=O)(=O)N4CCCCC4)cc3)n2)c1` [Compound 18b, N-(6-(2,5-dimethylphenyl)pyridin-2-yl)-4-(piperidin-1-ylsulfonyl)benzamide], the “NF-κB activity” value is on record as “none of these molecules that replaced the thiazole functionality was active”. Take `Cc1ccc(C)c(-c2ccc(NC(=O)c3ccc(S(=O)(=O)N4CCCCC4)cc3)nc2)c1` [Compound 18c, N-(5-(2,5-dimethylphenyl)pyridin-2-yl)-4-(piperidin-1-ylsulfonyl)benzamide]: the “NF-κB activity” value is on record as “none of these molecules that replaced the thiazole functionality was active”. As to `Cc1ccc(C)c(-c2ccc(NC(=O)c3ccc(S(=O)(=O)N4CCCCC4)cc3)cn2)c1` [Compound 18d, N-(6-(2,5-dimethylphenyl)pyridin-3-yl)-4-(piperidin-1-ylsulfonyl)benzamide], the “NF-κB activity” value is recorded as “none of these molecules that replaced the thiazole functionality was active”.

As to `Cc1ccc(C)c(-c2cnc(NC(=O)c3ccc(S(=O)(=O)N4CCCCC4)cc3)s2)c1` [Compound 18e, N-(5-(2,5-dimethylphenyl)thiazol-2-yl)-4-(piperidin-1-ylsulfonyl)benzamide], the “NF-κB activity” value is listed as “none of these molecules that replaced the thiazole functionality was active”. Turning to `Cc1ccc(C)c(-c2nnc(NC(=O)c3ccc(S(=O)(=O)N4CCCCC4)cc3)s2)c1` [Compound 18f, N-(5-(2,5-dimethylphenyl)-1,3,4-thiadiazol-2-yl)-4-(piperidin-1-ylsulfonyl)benzamide], the “NF-κB activity” value is “none of these molecules that replaced the thiazole functionality was active”. In the case of `CCN(CC)c1sc(NC(=O)c2ccc(S(=O)(=O)N3CCCCC3)cc2)nc1-c1cc(C)ccc1C` [Compound 18g, N-(5-(diethylamino)-4-(2,5-dimethylphenyl)thiazol-2-yl)-4-(piperidin-1-ylsulfonyl)benzamide], the “NF-κB activity” value was “completely inactive”.

On to `Cc1ccc(C)c(-c2nc(NC(=O)c3ccc(S(=O)(=O)N4CCCCC4)cc3)sc2N2CCCCC2)c1` [Compound 18h, N-(4-(2,5-dimethylphenyl)-5-(piperidin-1-yl)thiazol-2-yl)-4-(piperidin-1-ylsulfonyl)benzamide], for which the “NF-κB activity” value was “completely inactive”.

With `Cc1ccc(C)c(-c2nc(NC(=O)c3ccc(S(=O)(=O)N4CCCCC4)cc3)sc2-c2ccccc2)c1` [Compound 18i, N-(4-(2,5-dimethylphenyl)-5-phenylthiazol-2-yl)-4-(piperidin-1-ylsulfonyl)benzamide], the “NF-κB activity” value was “completely inactive”. Same read-out and setting: as for `Cc1ccc(C)c(-c2nc(NC(=O)c3ccc(S(=O)(=O)N4CCCCC4)cc3)sc2-c2ccco2)c1` [Compound 18j, N-(4-(2,5-dimethylphenyl)-5-(furan-2-yl)thiazol-2-yl)-4-(piperidin-1-ylsulfonyl)benzamide], the entry is “completely inactive”; as for `CCSc1sc(NC(=O)c2ccc(S(=O)(=O)N3CCCCC3)cc2)nc1-c1cc(C)ccc1C` [Compound 18k, N-(4-(2,5-dimethylphenyl)-5-(ethylthio)thiazol-2-yl)-4-(piperidin-1-ylsulfonyl)benzamide], “completely inactive”. As for `CCOc1sc(NC(=O)c2ccc(S(=O)(=O)N3CCCCC3)cc2)nc1-c1cc(C)ccc1C` [Compound 18l, N-(4-(2,5-dimethylphenyl)-5-ethoxythiazol-2-yl)-4-(piperidin-1-ylsulfonyl)benzamide], the “NF-κB activity” value is reported as “partial activity”. Consider `C#Cc1sc(NC(=O)c2ccc(S(=O)(=O)N3CCCCC3)cc2)nc1-c1cc(C)ccc1C` [Compound 18o, N-(4-(2,5-dimethylphenyl)-5-ethynylthiazol-2-yl)-4-(piperidin-1-ylsulfonyl)benzamide], for which the “NF-κB activity” value is “weak activity”. As to `CCC#Cc1sc(NC(=O)c2ccc(S(=O)(=O)N3CCCCC3)cc2)nc1-c1cc(C)ccc1C` [Compound 18p, N-(5-(but-1-yn-1-yl)-4-(2,5-dimethylphenyl)thiazol-2-yl)-4-(piperidin-1-ylsulfonyl)benzamide], the “NF-κB activity” value was “very potent”.
